# Screens deposited in PubChem by several laboratories.
# In the library only some 4.4% were active in any assay of this set; here they are far more common.
# AI-2 QS modul: Vibrio harveyi AI-2 quorum sensing modulators, primary screen, JMH597 strain, luminescence/OD600 ratio | Vibrio harveyi JMH597 AI-2 luminescence/OD600 ratio, 9 h; active compounds read low; strain lacks LuxN and CqsS sensors; 0 = neutral-control median | activity change, % at 7.5 µM | 0.4% of 300,000 active; in the data active = activity change below about -75%, passing the limit was not always enough; inconclusive = no clear call, values can overlap the other calls;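 note: luminescence divided by OD600 gain over 9 h not by final OD600 alone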
# MsrA act: bovine MsrA enzyme activators, primary screen, biochemical, absorbance, HTS; purified bovine MsrA, absorbance read-out; activation, % at 10.6 µM; 0.3% of 360,000 active; AID 602163, 2012; in the data active = activation above about 7.5%;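 note: 0% = vehicle and 100% = reference activator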
# AHR activator: AHR activators, primary screen, cell-based, luminescence, luciferase reporter, human; 2.5% of 320,000 active; activation, % at 5 µM; Aryl hydrocarbon receptor (Homo sapiens), P35869; AHR-responsive luciferase reporter cells; in the data active = activation above about 47%;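 note: 0% = vehicle wells and 100% = reference agonist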
# MsrA inhibitor: bovine MsrA enzyme inhibitors, primary screen, biochemical, absorbance, HTS. 0.75% of 360,000 active. AID 651718, 2012. purified bovine MsrA, absorbance read-out. inhibition, % at 15.5 µM; in the data active = inhibition above about 4.5%;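 note: 0% = vehicle wells with enzyme and 100% = reference inhibitor wells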
# m5-HT2A agonist: mouse Htr2a agonists via beta-arrestin recruitment, primary screen, cell-based, luminescence; 5-hydroxytryptamine receptor 2A (Mus musculus), P35363; CHO-K1 mHTR2A beta-arrestin complementation; percent of 30 µM serotonin response; activation, % at 7.6 µM; 0.66% of 360,000 active; AID 624169, 2012;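 active = activation above a run cutoff, the mean activation of all tested compounds plus 3 SD, cut at about 14% in these data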;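 note: 0% = plate median of compound wells and 100% = 30 µM serotonin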
# Target sequence (P35363 whole entry, looked up): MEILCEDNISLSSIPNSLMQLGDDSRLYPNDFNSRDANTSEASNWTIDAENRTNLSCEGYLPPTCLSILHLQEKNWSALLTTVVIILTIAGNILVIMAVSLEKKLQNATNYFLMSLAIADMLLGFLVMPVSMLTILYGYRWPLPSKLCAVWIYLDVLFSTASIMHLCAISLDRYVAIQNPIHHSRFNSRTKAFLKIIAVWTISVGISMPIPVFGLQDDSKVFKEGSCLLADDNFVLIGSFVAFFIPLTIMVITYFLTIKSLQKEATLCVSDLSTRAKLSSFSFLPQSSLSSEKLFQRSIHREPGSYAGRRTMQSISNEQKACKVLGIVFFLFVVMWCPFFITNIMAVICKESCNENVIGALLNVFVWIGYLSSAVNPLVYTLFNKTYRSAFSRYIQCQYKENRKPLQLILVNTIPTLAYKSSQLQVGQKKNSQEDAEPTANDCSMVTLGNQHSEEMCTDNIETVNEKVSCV
# Tb MetRS inh: T. brucei MetRS inhibitors, primary screen, biochemical, luminescence. inhibition, % at 11.9 µM. AID 624268, 2012. purified T. brucei MetRS, ATP depletion, Kinase-Glo luminescence. methionyl-tRNA synthetase (Trypanosoma brucei brucei). 0.4% of 360,000 active;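 active = inhibition above a per-plate cutoff of the control wells' mean inhibition plus 3 SD, cut at about 5.5% in these data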;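 note: 0% = DMSO wells median and 100% = median of wells with control inhibitor compound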
#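 Dosing: 11.9 µM single point; system: parasite MetRS enzyme; technique: luminescence of leftover ATP; times: 15 min enzyme-compound preincubation, 2 h reaction, 10 min detection, 25 °C; replicates: each compound tested once; read-out basis: percent inhibition relative to median high and low control wells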
# JMH597 growth rt: Vibrio harveyi growth inhibition, confirmation, counter-screen for AI-2 quorum sensing project, JMH597 strain, OD600 absorbance | shares compounds with AI-2 QS modul | 9 h; lacks LuxN and CqsS sensors | growth inhibition, % at 7.5 µM | 1% of 750 active;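 active = every replicate shows growth inhibition above 50%; inconclusive = at least half, but not all, replicates pass that cutoff; inactive = fewer than half of replicates pass it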
# BB721 lum counter: luminescence inhibition in constitutive-on V. harveyi, confirmation, counter-screen for LuxS inhibitor project, strain BB721, luminescence readout; AID 2727, 2010; inhibition, % at 7.5 µM; Vibrio harveyi BB721 luminescence, 9 h; shares compounds with AI-2 QS modul; 95% of 750 active;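 active = inhibition above about 80% in every replicate, not just on average, limit read from the data; inconclusive = at least half of replicates past the limit, but not all; inactive = fewer than half of replicates past the limit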
# BB721 growth rt: growth inhibition of V. harveyi BB721, confirmation, cytotoxicity control for AI-2 quorum sensing inhibitors, strain BB721, absorbance OD600; AID 2728, 2010; 3% of 750 active; growth inhibition, % at 7.5 µM; shares compounds with AI-2 QS modul; Vibrio harveyi BB721 growth, 9 h;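 active = every replicate shows growth inhibition above 50%; inconclusive = at least half but not all replicates above 50% inhibition; inactive = under half of replicates above 50% inhibition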
# AI-2 QS JMH597: Vibrio harveyi AI-2 signaling luminescence modulation – JMH597 strain, confirmation. shares compounds with AI-2 QS modul. Vibrio harveyi JMH597 AI-2 quorum sensing luminescence, 9 h; luxN and CqsS knockout, AI-2 only. inhibition, % at 7.5 µM. 97% of 750 active;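 active = every replicate shows more than 75% inhibition of signal versus neutral control wells; inconclusive = half to three quarters of replicates exceed 75% inhibition; inactive = fewer than half of replicates exceed 75% inhibition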
# * marks the source's active call; other numbers are inactive results; ? = inconclusive; . = no result shown.
SMILES,AI-2 QS modul,MsrA act,AHR activator,MsrA inhibitor,m5-HT2A agonist,Tb MetRS inh,JMH597 growth rt,BB721 lum counter,BB721 growth rt,AI-2 QS JMH597
COC(=O)C1=C(C)N(CC(C)C)C(=S)NC1c1ccc(-c2ccccc2)cc1 (stereo not drawn),.,.,.,1,.,.,.,.,.,.
O=C(NCc1ccccc1)[C@H]1CCCN1C(=O)[C@H]1CCCN1C(=O)c1ccc(OC(F)(F)F)cc1,.,.,.,1,.,.,.,.,.,.
Clc1ccc2oc(SCc3cccnc3)nc2c1,-81*,-3,3,-1,1,0,1,97*,15,96*
C/C(=N/Nc1ccc(C(=O)O)cc1)c1ccc2c(c1)Nc1ccccc1S2,.,-4,.,0,-5,1,.,.,.,.
CCOC(CNC(=O)CN1C(=O)COc2ccc(S(=O)(=O)N3CC(C)CC(C)C3)cc21)OCC (stereo not drawn),21,-4,2,0,1,0,.,.,.,.
COC(=O)c1cccc(NC(=O)C(C)N2C(=O)c3ccccc3C2=O)c1 (stereo not drawn),-86*,-1,1,1,-1,0,20,95*,17,97*
CN(Cc1ccc2c(c1)CCCN2C)C(=O)[C@H]1O[C@@H](n2ccc(=O)[nH]c2=O)[C@H](O)[C@@H]1O,.,-1,.,1,-4,-1,.,.,.,.
CCc1ccc(C2CC(c3ccc(Cl)cc3)=NNC2=O)cc1 (stereo not drawn),-82*,-9,2,0,3,1,-8,88*,-22,87*
CC(C)(C)[C@H]1COC(=O)CC/C=C\C[C@@H](CC(=O)N(CCO)Cc2ccccc2)C(=O)N1,.,-2,-1,0,4,1,.,.,.,.
O=C(c1cc2cc(Cl)ccc2[nH]1)N1CCN(C(=O)c2ccco2)CC1,-94*,-1,23,1,1,2,15,97*,15,98*
CCOc1cc(OCC)cc(C(=O)N2CCC[C@@H]2C(=O)N2CCC[C@H]2C(=O)NCc2ccccc2)c1,.,.,.,1,.,.,.,.,.,.
COc1ccc(-c2noc(CCc3ccccc3)n2)cc1,?,-7,-3,0,0,-1,26,94*,-27,97*
Cn1ncc2c(=O)[nH]c(N)nc21,.,-3,.,0,0,0,.,.,.,.
COc1ccc(S(=O)(=O)Nc2ccc(-n3cccc3)cc2)cc1,-96*,-3,0,2,-4,-1,-1,94*,-50,99*
Cc1ccc(C(=O)OCC(=O)c2c[nH]c3ccccc23)cc1,-79*,-2,14,-2,-4,0,1,77*,13,86*
Cc1ccc(NC(=O)CN2C(=O)N/C(=C/c3ccc4c(c3)OCCO4)C2=O)cc1,24,-6,7,1,-1,0,.,.,.,.
Cc1ccc2nc3n(c(=O)c2c1)-c1ccccc1C(=O)NC3CC(C)C (stereo not drawn),.,.,.,0,.,.,.,.,.,.
O=C(COc1ccccc1F)Nc1ccc(S(=O)(=O)NCc2ccco2)cc1,-92*,-1,4,0,-1,1,29,99*,-12,99*
CCS(=O)(=O)c1c([N+](=O)[O-])ncn1C,2,-4,-2,0,0,0,.,.,.,.
NCc1ccc(OCCCN2CCC(C(O)(C3=CCCC3)c3ccccc3)CC2)cc1 (stereo not drawn),.,.,.,0,.,.,.,.,.,.
Cc1ccc(/C=N/NC(=O)CNC(=O)c2cccs2)cc1,-90*,-2,14,2,7,0,2,97*,11,97*
O=C(Cc1c[nH]c2ccccc12)NCC(=O)Nc1ccc(F)c(F)c1F,.,-1,27,0,-5,0,.,.,.,.
O=c1c(Cl)c(Cl)cnn1Cc1nnc(-c2ccc(Cl)cc2)o1,-91*,-6,.,2,-1,1,-23,98*,22,99*
CC1(c2ccccc2)NC(=O)N(CC(=O)N2CCN(S(=O)(=O)c3ccccc3[N+](=O)[O-])CC2)C1=O (stereo not drawn),22,-4,-2,-1,-2,0,.,.,.,.
COc1ccc(N=C2SCC(c3ccccc3)=NN2C)cc1,-87*,-3,3,1,3,0,51,90*,146,95*
SMILES,AI-2 QS modul,MsrA act,AHR activator,MsrA inhibitor,m5-HT2A agonist,Tb MetRS inh,JMH597 growth rt,BB721 lum counter,BB721 growth rt,AI-2 QS JMH597
O=C(Cc1cccc([N+](=O)[O-])c1)Nc1ccc(C(=O)N2CCCCC2)cc1,.,-5,-4,-1,-7,0,.,.,.,.
O=[N+]([O-])c1ccc(NCCCNS(=O)(=O)c2ccccc2)cc1,?,-2,2,0,-3,1,11,97*,6,97*
COc1ccc(NC(=O)N(C)C[C@@H]2OCc3cnnn3CCCC(=O)N([C@H](C)CO)C[C@H]2C)c(OC)c1,.,.,.,1,.,.,.,.,.,.
Cc1cc(C)n(-c2nnc(C)n2/N=C/c2ccccc2OCc2ccccc2Cl)n1,7,1,13,1,-1,1,.,.,.,.
COc1ccc(Cc2nc(-c3cccc(C)c3)no2)cc1,-80*,-1,19,1,-3,0,3,94*,-259,96*
O=S1(=O)CCSC[C@@H](CN2CCCC2)N1,.,.,.,0,.,.,.,.,.,.
Cc1cc(=O)oc2cc(NC(=O)CN3C(=O)NC(C)(c4ccccc4)C3=O)ccc12 (stereo not drawn),-84*,-5,2,2,-7,0,6,86*,-1,91*
COC(=O)/C=C/C(=O)Nc1cccc(C(F)(F)F)c1,-89*,-3,12,0,2,0,9,87*,34,87*
CCCn1c(C(C)Nc2nc(-c3ccc(C)cc3)cs2)nc2cc(Cl)c(Cl)cc21 (stereo not drawn),6,-2,14,0,-1,0,.,.,.,.
COc1ccccc1/C=C\C=N\n1c(C2CCCCC2)n[nH]c1=S,?,1,3,2,5,0,24,94*,24,97*
